Calls of active or inactive are those of the source. The rule behind the calls is not given here.
Key:
[1] = system: NCI-H1299; assay: Downregulation of CENPK mRNA expression in human NCI-H1299 cells at 10 uM incubated for 48 hrs by qRT-PCR analysis; assay type: functional, cell-based
Summary of the method: (§1)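 Cells treated 48 h. Total RNA extracted with Trizol, reverse-transcribed, and SYBR RT-qPCR run: 95 °C 30 s, then 40 cycles of 95 °C 6 s and 60 °C 20 s. mRNA normalized to the DMSO-treated group. Mean SD of three independent experiments, t-test versus DMSO.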

[2] = system: WSUDLCL2; assay: Antiproliferative activity against human WSUDLCL2 cells harboring EZH2-Y641F mutant assessed as inhibition of cell growth at 10 uM incubated for 9 days by optical microscopic analysis; assay type: functional, cell-based; conditions: time 9.0 day
Summary of the method: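 WSU-DLCL-2 cells seeded at 5 × 10³ per well, incubated 24 h, then exposed to 10 μM compound for 9 days with medium refreshed. Cells photographed and counted on days 1, 3, 5, 7 and 9. Mean SD of three independent experiments, t-test versus DMSO.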

[3] = molecular target: T1, Protein cereblon/Histone-lysine N-methyltransferase EZH2 (Homo sapiens) (UniProt Q15910+Q96SW2); assay: PROTAC activity at CRBN E3 ligase/EZH2 in PRC2 complex in human WSUDLCL2 cells assessed as induction of SUZ12 degradation at 10 uM incubated for 48 hrs by Western blot analysis; assay type: cell-based
[4] = system: WSUDLCL2; assay: Inhibition of PRC2 in human WSUDLCL2 cells assessed as suppression H3K27 dimethylation at 10 uM incubated for 48 hrs by Western blot analysis; assay type: cell-based
Summary of the method: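 Lysates run on SDS-PAGE and transferred to nitrocellulose. Membranes blocked with 5% skim milk for 2 h, primary antibody applied overnight at 4 °C, then secondary antibody and chemiluminescent detection of histone H3 methylation marks.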

[5] = molecular target: T1, Protein cereblon/Histone-lysine N-methyltransferase EZH2 (Homo sapiens); assay: PROTAC activity at CRBN E3 ligase/EZH2 in PRC2 complex in human SU-DHL-6 cells assessed as induction of RbAp48 degradation by measuring reduction in RbAp48 protein level at 1 uM incubated for 48 hrs by Western blot analysis; assay type: cell-based
Summary of the method: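 Cells cultured in DMEM or RPMI 1640 with 10% FBS and 1% penicillin-streptomycin, 37 °C, 5% CO2; exposed to 1 μM compound for 48 h. Lysates run on SDS-PAGE and transferred to nitrocellulose. Blocked 2 h in 5% skim milk, primary antibody overnight at 4 °C, then secondary antibody. Chemiluminescent detection of PRC2 subunits and H3K27me3.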

[6] = molecular target: T1, Protein cereblon/Histone-lysine N-methyltransferase EZH2 (Homo sapiens); assay: PROTAC activity at CRBN E3 ligase/EZH2 in PRC2 complex in human LNCaP cells assessed as induction of EED degradation by measuring reduction in EED protein level at 1 uM incubated for 48 hrs by Western blot analysis; assay type: cell-based
Summary of the method: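 Cancer cell lines exposed to 1 μM compound for 48 h. Lysates immunoblotted (SDS-PAGE, nitrocellulose, 5% milk block, primary antibody overnight at 4 °C) for EZH2, SUZ12, EED, RbAp48 and H3K27me3. Bands quantified by densitometry and normalized to GAPDH.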

[7] = molecular target: T1, Protein cereblon/Histone-lysine N-methyltransferase EZH2 (Homo sapiens); assay: PROTAC activity at CRBN E3 ligase/EZH2 in PRC2 complex in human WSUDLCL2 cells assessed as downregulation of EZH2 expression at 1 uM pretreated with MG-132 for 4 hrs followed by compound addition and measured after 48 hrs by Western blot analysis; assay type: cell-based
Summary of the method: (§2)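 WSU-DLCL-2 cells pretreated 4 h with the named inhibitor, then compound added and incubated a further 48 h. EZH2, SUZ12, EED and RbAp48 measured by western blot (nitrocellulose transfer, skim-milk block, primary antibody overnight at 4 °C, chemiluminescent detection).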

[8] = molecular target: T1, Protein cereblon/Histone-lysine N-methyltransferase EZH2 (Homo sapiens); assay: PROTAC activity at CRBN E3 ligase/EZH2 in PRC2 complex in human WSUDLCL2 cells assessed as downregulation of SUZ12 expression at 1 uM pretreated with GSK126 for 4 hrs followed by compound addition and measured after 48 hrs by Western blot analysis; assay type: cell-based; summary of the method: as §2
[9] = molecular target: T1, Protein cereblon/Histone-lysine N-methyltransferase EZH2 (Homo sapiens); assay: PROTAC activity at CRBN E3 ligase/EZH2 in PRC2 complex in human WSUDLCL2 cells assessed as downregulation of EZH2 expression at 1 uM pretreated with EED226 for 4 hrs followed by compound addition and measured after 48 hrs by Western blot analysis; assay type: cell-based; summary of the method: as §2
[10] = molecular target: T1, Protein cereblon/Histone-lysine N-methyltransferase EZH2 (Homo sapiens); assay: PROTAC activity at CRBN E3 ligase/EZH2 in PRC2 complex in human WSUDLCL2 cells assessed as downregulation of RbAp48 expression at 1 uM pretreated with EED226 for 4 hrs followed by compound addition and measured after 48 hrs by Western blot analysis; assay type: cell-based; summary of the method: as §2
[11] = molecular target: T1, Protein cereblon/Histone-lysine N-methyltransferase EZH2 (Homo sapiens); assay: PROTAC activity at CRBN E3 ligase/EZH2 in PRC2 complex in human WSUDLCL2 cells assessed as increase in EED ubiquitination at 1 uM measured after 48 hrs by co-immunoprecipitation assay; assay type: cell-based
Summary of the method: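 WSU-DLCL-2 cells treated with 1 μM compound for 48 h and lysed in RIPA buffer. Lysates incubated with antibodies overnight at 4 °C, then 3 h with Protein G agarose beads at 4 °C. Proteins eluted in IP buffer and ubiquitination of the target probed by immunoblot.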

[12] = system: NCI-H1299; assay: Downregulation of […] mRNA expression in human NCI-H1299 cells at 10 uM incubated for 48 hrs by qRT-PCR analysis; assay type: functional, cell-based; summary of the method: as §1
[13] = system: MDA-MB-468; assay: Downregulation of ARL6IP mRNA expression in human MDA-MB-468 cells at 10 uM incubated for 48 hrs by qRT-PCR analysis; assay type: functional, cell-based; summary of the method: as §1
[14] = system: MDA-MB-468; assay: Downregulation of CEP76 mRNA expression in human MDA-MB-468 cells at 10 uM incubated for 48 hrs by qRT-PCR analysis; assay type: functional, cell-based; summary of the method: as §1
[15] = system: A549; assay: Antiproliferative activity against human A549 cells harboring SWI/SNF mutant assessed as inhibition of cell growth at 10 uM treated for 9 days by optical microscopic analysis; assay type: functional, cell-based; conditions: time 9.0 day
Summary of the method: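 Cells seeded at 5 × 10³ per well, grown 24 h, then exposed to compound at 10 μM for 9 days with medium refreshed. Cells were photographed and counted on days 1, 3, 5, 7 and 9. For lines 1-2, EZH2-targeting or control shRNA was induced in the cells. Mean SD of three independent experiments; t-test against control.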

[16] = molecular target: T1, Protein cereblon/Histone-lysine N-methyltransferase EZH2 (Homo sapiens); assay: PROTAC activity at CRBN E3 ligase/EZH2 in PRC2 complex in human WSUDLCL2 cells assessed as downregulation of SUZ12 expression at 1 uM pretreated with lenalidomide for 4 hrs followed by compound addition and measured after 48 hrs by Western blot analysis; assay type: cell-based; summary of the method: as §2
[17] = molecular target: T1, Protein cereblon/Histone-lysine N-methyltransferase EZH2 (Homo sapiens); assay: PROTAC activity at CRBN E3 ligase/EZH2 in PRC2 complex in human WSUDLCL2 cells assessed as downregulation of EZH2 expression at 1 uM pretreated with MLN4924 for 4 hrs followed by compound addition and measured after 48 hrs by Western blot analysis; assay type: cell-based; summary of the method: as §2
[18] = molecular target: T1, Protein cereblon/Histone-lysine N-methyltransferase EZH2 (Homo sapiens); assay: PROTAC activity at CRBN E3 ligase/EZH2 in PRC2 complex in human WSUDLCL2 cells assessed as downregulation of RbAp48 expression at 1 uM pretreated with MLN4924 for 4 hrs followed by compound addition and measured after 48 hrs by Western blot analysis; assay type: cell-based; summary of the method: as §2
[19] = molecular target: T1, Protein cereblon/Histone-lysine N-methyltransferase EZH2 (Homo sapiens); assay: PROTAC activity at CRBN E3 ligase/EZH2 in PRC2 complex in human WSUDLCL2 cells assessed as downregulation of SUZ12 expression at 1 uM pretreated with EPZ6438 for 4 hrs followed by compound addition and measured after 48 hrs by Western blot analysis; assay type: cell-based; summary of the method: as §2

T1 sequence (Q15910 whole entry, looked up): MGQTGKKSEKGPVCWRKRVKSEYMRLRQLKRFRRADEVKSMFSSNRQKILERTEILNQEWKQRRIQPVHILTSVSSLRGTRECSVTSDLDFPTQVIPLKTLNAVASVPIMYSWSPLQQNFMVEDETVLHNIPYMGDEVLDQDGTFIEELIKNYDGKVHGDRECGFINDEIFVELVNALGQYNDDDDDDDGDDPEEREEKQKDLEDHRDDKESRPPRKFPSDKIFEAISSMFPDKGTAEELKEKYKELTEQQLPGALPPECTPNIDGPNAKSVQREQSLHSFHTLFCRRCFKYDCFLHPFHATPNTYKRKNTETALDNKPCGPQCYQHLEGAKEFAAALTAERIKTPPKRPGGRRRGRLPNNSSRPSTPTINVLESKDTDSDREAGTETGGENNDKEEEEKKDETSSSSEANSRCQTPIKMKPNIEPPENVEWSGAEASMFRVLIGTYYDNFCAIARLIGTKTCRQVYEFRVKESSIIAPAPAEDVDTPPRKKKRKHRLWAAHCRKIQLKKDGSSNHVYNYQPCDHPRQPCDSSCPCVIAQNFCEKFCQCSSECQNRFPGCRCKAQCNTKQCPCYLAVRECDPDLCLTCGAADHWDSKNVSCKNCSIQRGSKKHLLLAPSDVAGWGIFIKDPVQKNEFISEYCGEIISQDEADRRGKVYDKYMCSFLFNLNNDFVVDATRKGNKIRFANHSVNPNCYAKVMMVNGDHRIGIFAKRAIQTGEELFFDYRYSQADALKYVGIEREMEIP
T1 sequence (Q96SW2 whole entry, looked up): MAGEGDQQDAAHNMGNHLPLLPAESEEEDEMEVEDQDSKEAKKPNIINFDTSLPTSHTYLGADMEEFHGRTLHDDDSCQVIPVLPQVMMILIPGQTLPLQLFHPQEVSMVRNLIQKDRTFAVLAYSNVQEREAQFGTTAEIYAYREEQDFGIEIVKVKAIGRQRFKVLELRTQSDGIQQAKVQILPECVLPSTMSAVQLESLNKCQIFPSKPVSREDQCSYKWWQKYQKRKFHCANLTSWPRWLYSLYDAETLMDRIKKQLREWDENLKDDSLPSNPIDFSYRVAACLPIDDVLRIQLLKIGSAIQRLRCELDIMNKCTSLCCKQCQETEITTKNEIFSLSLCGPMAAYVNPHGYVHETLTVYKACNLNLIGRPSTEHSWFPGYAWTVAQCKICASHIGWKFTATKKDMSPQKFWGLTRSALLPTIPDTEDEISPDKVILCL

CCN(c1cc(-c2ccc(CN3CCN(CCCCCCCOc4cccc5c4C(=O)N(C4CCC(=O)NC4=O)C5=O)CC3)cc2)cc(C(=O)NCc2c(C)cc(C)[nH]c2=O)c1C)C1CCOCC1 (centres undefined)
Activity [1]: Active
Activity [2]: Active
Activity [3]: inactive
inhibition [4]: Active
Activity [5]: Active
Activity [6]: Active
Activity [7]: inactive
Activity [8]: inactive
Activity [9]: Active
Activity [10]: Active
Activity [11]: Active
Activity [12]: Active
Activity [13]: Active
Activity [14]: Active
Activity [15]: Active
Activity [16]: inactive
Activity [17]: inactive
Activity [18]: inactive
Activity [19]: inactive

Source: ChEMBL document CHEMBL5038571, “Design and Synthesis of EZH2-Based PROTACs to Degrade the PRC2 Complex for Targeting the Noncatalytic Activity of EZH2” (J Med Chem, 2021)
